Paper PMC4703501 (Leukemia, 2015)
“Also recorded” adds a separate entry of the source.

Columns and labels:
GRANTA-519 = assay: GI50 growth inhibition assay; format: cell-based; settings: Homo sapiens, Granta-519, 96 h
Procedure, shortened: (§1)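 Cell lines were grown in DMEM or RPMI with 10% FBS and pen-strep at 37°C, 5% CO₂, and were mycoplasma-negative. Cells were seeded at 2.5×10³ per 0.1 ml per well, and test compound was added 24 hrs later at the indicated concentrations. Viable cells were measured by resazurin (Cell Titer Blue) read-out 96 hrs post-treatment in duplicate wells.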

MCL cell lines = assay: GI50 assays, MCL cell lines versus other tumor types; format: cell-based, human; settings: over a 96 hr period
Procedure, shortened: as §1

COLO-205 = assay: GI50 growth inhibition assay; format: cell-based; settings: Homo sapiens, COLO 205, 96 h
Procedure, shortened: as §1

Z138C cells = assay: cell cycle distribution, propidium iodide flow cytometry; format: cell-based, human; settings: 24 hours
Procedure, shortened: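 Z138C cells were treated with DMSO or increasing concentrations of test compound for 24 hours. They were then ethanol-fixed, PBS-washed and stained with RNase plus propidium iodide at 37°C for 20 min. DNA content was measured by flow cytometry to assign cell-cycle phases.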

HeLa cells = assay: TNF-α induced p65 NF-kB phosphorylation western blot; format: cell-based, human; settings: 5ng/ml TNF-α for 5 min after treatment
Procedure, shortened: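 Positive-control system: HeLa cells were pretreated with test compound, then stimulated with 5ng/ml TNF-α for 5 min. Phospho-p65 NF-kB was assessed by western blot of whole-cell extracts.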

[1] = tested on: Granta 519 and Z138C cells; assay: apoptosis markers; format: cell-based, human
Procedure, shortened: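 Granta 519 and Z138C cells were treated with test compound, then lysed in NP-40 buffer. Western blots on nitrocellulose assessed full-length caspases 3, 7 and 9 and PARP cleavage as apoptosis markers.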

[2] = plasma level pharmacokinetics; format: in vivo, CD-1 mice; settings: for area under the curve (AUC) as molar concentration / area under the curve (AUC): plasma
Procedure, shortened: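 Female CD-1 mice (10–12 weeks) received 50mg/kg test compound dissolved in water, ip or by oral gavage. Sampling was at 10, 30 min and 1, 2, 4, 8 h, n=2 per time point, with heart-puncture blood into heparin/EDTA tubes. Plasma was analysed by LC/MS, and AUC was calculated by the trapezoidal rule.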

MDA-MB-157 = assay: GI50 growth inhibition assay; format: cell-based; settings: Homo sapiens, MDA-MB-157, 96 h
Procedure, shortened: as §1

CDK2 = CDK2 (Homo sapiens, UniProt P24941); assay: in vitro kinase assay; format: biochemical; settings: data not shown
[3] = tested on: primary patient-derived MCL cells (MEM1, MEM2); assay: Rb and AKT pathway western blot in primary MCL; format: cell-based, human; settings: both primary MCL samples, 18 hrs
Procedure, shortened: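 Red cells were removed from primary MCL samples with ammonium chloride. Cells were then treated with increasing concentrations of test compound for 18 hrs and lysed in RIPA buffer (25mM Tris-HCl pH 7.5, 150mM NaCl, 1% NP40, 1% SDS, phosphatase inhibitors). […], nitrocellulose transfer and infrared imaging.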

Z138C xenograft = assay: Z138C tumor xenograft assay; format: in vivo, nu/nu mice
BT-474 = assay: GI50 growth inhibition assay; format: cell-based; settings: Homo sapiens, BT-474, 96 h
Procedure, shortened: (§2)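 Cells from ATCC were grown in DMEM or RPMI with 10% FBS and penicillin-streptomycin at 37°C, humidified, 5% CO₂, and tested mycoplasma-negative. They were seeded at 2.5×10³ cells per 0.1 ml per well. Test compound was added 24 hrs after plating at a range of concentrations. Viable cells were measured by Cell Titer Blue from duplicate wells 96 hrs after treatment.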

MIA-PaCa-2 = assay: GI50 growth inhibition assay; format: cell-based; settings: Homo sapiens, MIA PaCa-2, 96 h
Procedure, shortened: as §2

[4] = tested on: Granta 519 and Z138C cells; assay: CDK4/CYCLIN D/Rb pathway western blot; format: cell-based, human; settings: 24 hours
Procedure, shortened: (§3)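 Granta 519 and Z138C cells (RPMI or DMEM, 10% FBS, pen-strep, 37°C, 5% CO₂) received vehicle or increasing concentrations of test compound for 24 hours. Whole-cell extracts were made in NP-40 lysis buffer (Tris pH 7.4, NaF, Na₃VO₄), run on SDS-PAGE and blotted to nitrocellulose. Detection used infrared imaging, GAPDH was the loading control, and 4 independent experiments were done.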

[5] = tested on: Granta 519 and Z138C cells; assay: PI3K/AKT/mTOR pathway western blot; format: cell-based, human; settings: 24 hours
Procedure, shortened: as §3

[6] = previous studies; cited from earlier work
BT-20 = assay: GI50 growth inhibition assay; format: cell-based; settings: Homo sapiens, BT-20, 96 h
Procedure, shortened: as §1

Z138C = assay: GI50 growth inhibition assay; format: cell-based; settings: Homo sapiens, 96 h
Procedure, shortened: as §2

CDK5 = CDK5 (Homo sapiens, UniProt Q00535); assay: in vitro kinase assay; format: biochemical; settings: data not shown
Sequence of CDK5 (Q00535 whole entry): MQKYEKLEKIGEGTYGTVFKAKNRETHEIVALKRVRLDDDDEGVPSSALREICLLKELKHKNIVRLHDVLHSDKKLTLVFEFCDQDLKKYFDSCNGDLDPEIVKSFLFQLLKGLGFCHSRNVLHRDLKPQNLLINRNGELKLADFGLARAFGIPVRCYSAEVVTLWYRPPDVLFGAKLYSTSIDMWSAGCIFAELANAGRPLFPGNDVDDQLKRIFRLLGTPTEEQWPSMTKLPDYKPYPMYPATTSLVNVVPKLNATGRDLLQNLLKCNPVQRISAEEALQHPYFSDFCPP
Sequence of CDK5 (Q15078 99-307 partner limits assumed): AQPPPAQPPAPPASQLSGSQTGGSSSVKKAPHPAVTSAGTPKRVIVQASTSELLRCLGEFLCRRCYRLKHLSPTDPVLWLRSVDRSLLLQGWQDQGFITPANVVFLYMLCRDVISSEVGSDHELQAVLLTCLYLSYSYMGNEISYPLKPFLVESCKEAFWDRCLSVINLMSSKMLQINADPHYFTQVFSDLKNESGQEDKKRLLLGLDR

SNU-5 = assay: GI50 growth inhibition assay; format: cell-based; settings: Homo sapiens, SNU-5, 96 h
Procedure, shortened: as §1

SNU-398 = assay: GI50 growth inhibition assay; format: cell-based; settings: Homo sapiens, SNU-398, 96 h
Procedure, shortened: as §1

[7] = maximum tolerated dose study; format: in vivo, CD-1 mice
Procedure, shortened: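 Female CD-1 mice (10–12 weeks), n=3 per group, were used. One arm received a single ip dose of 100 or 200 mg/kg, with toxicity signs and body weight followed for 7 days. The other arm received 200mg/kg ip for 5 consecutive days, followed for 10 days.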

CDK8 = CDK8 (Homo sapiens, UniProt P49336); assay: in vitro kinase assay; format: biochemical; settings: data not shown
Sequence of CDK8 (P49336 whole entry): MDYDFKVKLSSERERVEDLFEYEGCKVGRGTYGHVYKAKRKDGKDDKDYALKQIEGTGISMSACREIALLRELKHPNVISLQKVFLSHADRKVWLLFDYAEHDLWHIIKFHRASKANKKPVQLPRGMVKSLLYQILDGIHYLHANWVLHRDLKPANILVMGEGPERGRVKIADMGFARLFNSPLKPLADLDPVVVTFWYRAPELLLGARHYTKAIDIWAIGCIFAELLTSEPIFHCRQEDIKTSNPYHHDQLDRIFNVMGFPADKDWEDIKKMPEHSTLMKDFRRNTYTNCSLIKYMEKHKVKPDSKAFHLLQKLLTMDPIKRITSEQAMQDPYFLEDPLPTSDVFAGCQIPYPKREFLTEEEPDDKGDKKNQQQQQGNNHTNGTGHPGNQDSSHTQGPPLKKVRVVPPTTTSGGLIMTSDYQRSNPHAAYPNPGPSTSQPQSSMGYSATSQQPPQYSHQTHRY
Sequence of CDK8 (P24863 whole entry partner): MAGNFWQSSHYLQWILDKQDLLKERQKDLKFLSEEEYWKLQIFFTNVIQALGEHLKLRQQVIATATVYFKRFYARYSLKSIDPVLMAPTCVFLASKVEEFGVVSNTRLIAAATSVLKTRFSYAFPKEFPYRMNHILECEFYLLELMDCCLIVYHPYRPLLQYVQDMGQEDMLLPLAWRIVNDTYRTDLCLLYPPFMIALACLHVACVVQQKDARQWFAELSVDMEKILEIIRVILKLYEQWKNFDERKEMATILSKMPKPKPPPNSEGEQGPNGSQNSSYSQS

DLD-1 = assay: GI50 growth inhibition assay; format: cell-based; settings: Homo sapiens, DLD-1, 96 h
Procedure, shortened: as §1

CDK1 = CDK1 (Homo sapiens, UniProt P06493); assay: in vitro kinase assay; format: biochemical; settings: data not shown
Sequence of CDK1 (P06493 whole entry): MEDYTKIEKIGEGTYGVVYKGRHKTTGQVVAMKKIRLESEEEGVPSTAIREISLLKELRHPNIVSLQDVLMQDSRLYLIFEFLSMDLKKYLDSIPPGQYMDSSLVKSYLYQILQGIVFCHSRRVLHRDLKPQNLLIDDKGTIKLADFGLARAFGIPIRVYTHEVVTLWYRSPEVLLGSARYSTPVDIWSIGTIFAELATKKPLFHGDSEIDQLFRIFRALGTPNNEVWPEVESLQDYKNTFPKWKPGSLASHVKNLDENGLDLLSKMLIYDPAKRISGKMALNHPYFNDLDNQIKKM
Sequence of CDK1 (P14635 whole entry, further chain): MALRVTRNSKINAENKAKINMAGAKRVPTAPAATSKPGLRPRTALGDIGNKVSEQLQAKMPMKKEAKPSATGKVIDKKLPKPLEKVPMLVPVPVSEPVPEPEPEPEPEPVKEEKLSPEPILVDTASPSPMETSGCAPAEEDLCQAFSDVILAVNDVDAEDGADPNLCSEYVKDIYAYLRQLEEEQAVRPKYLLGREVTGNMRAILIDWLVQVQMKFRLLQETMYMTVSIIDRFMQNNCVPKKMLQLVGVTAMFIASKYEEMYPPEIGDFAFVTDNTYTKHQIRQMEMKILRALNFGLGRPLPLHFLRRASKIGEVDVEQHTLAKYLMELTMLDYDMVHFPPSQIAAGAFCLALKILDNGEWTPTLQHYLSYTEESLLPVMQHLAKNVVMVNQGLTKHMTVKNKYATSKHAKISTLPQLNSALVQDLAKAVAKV

SMILES: CN1CCN(c2ccc(Nc3ncc4cc(C#N)c(=O)n(C5CCCC5)c4n3)cc2)CC1 [ON123300, 8-cyclopentyl-2-[4-(4-methyl-piperazin-1-yl)-phenylamino]-7-oxo-7,8-dihydro-pyrid o[2,3-d]pyrimidine-6-carbonitrile]
- GI50 (GRANTA-519): 0.035 µM
- concentrations inducing growth arrest and cell death (MCL cell lines): 25 to 50 nM
- GI50 (COLO-205): 0.2 µM
- concentrations at which cells accumulated in the G1 phase (Z138C cells): 0.1 to 1.0 µM
- accumulation of cells in the sub-G1 phase (Z138C cells; for ON123300 at higher concentrations): eventually accumulated in the sub-G1 phase
- phosphorylation status of p65 (HeLa cells): little or no effect
- PARP cleavage at lower concentrations ([1]; 72–96 hrs incubation, data not shown): readily resulted in PARP cleavage
- concentration at which PARP cleavage is seen ([1]; 24 hrs): greater than or equal to 2.5 µM
- levels of full-length caspases 3, 7 and 9 ([1]; 24 hrs): decreases in the levels of full-length forms of caspases 3, 7 and 9
- oral bioavailability ([2]; mice): orally bio-available
- area under the curve (AUC) as molar concentration ([2]; 50mg/kg ip): 16.71 µM/ml/hr
- area under the curve (AUC) ([2]; 50mg/kg ip injection): 7.18 µg/mL/h
- area under the curve (AUC) ([2]; 50mg/kg oral gavage (po)): 2.78 µg/mL/h
- area under the curve (AUC) as molar concentration ([2]; 50mg/kg po): 6.47 µM/ml/hr
- GI50 (MDA-MB-157): 0.25 µM
- inhibitory activity against CDK2 (CDK2): little inhibitory activity
- levels of Rb and AKT phosphorylation [3]: reductions in the levels of Rb and AKT phosphorylation
- phosphorylation of S6RB [3]: inhibited
- total body weights (Z138C xenograft; 100mg/kg daily treatment): did not cause a significant reduction
- tumor growth (Z138C xenograft; 100mg/kg daily, ip, 2-week period, p<0.05): significantly inhibited; also recorded: markedly inhibited tumor growth
- GI50 (BT-474): 0.25 µM
- GI50 (MIA-PaCa-2): 0.25 µM
- levels of CDK4 and CDK2 [4]: unaffected
- p21 levels [4]: loss of p21 levels
- levels of CYCLIN D1 ([4]; as a function of concentration): declined
- phosphorylation of pRb and p130 ([4]; increasing concentrations): inhibited the phosphorylation of pRb and p130
- AKT Ser473 phosphorylation [5]: inhibition of AKT Ser473 phosphorylation
- FOXO1 phosphorylation [5]: inhibition of FOXO1 phosphorylation
- mTOR phosphorylation at Ser2481 [5]: inhibition of mTOR phosphorylation at Ser2481
- phosphorylation of 4EBP1 and S6RB [5]: inhibited
- blood-brain barrier crossing [6]: readily crosses the blood-brain barrier
- GI50 (BT-20): 0.1 µM
- GI50 (Z138C): 0.025 µM
- inhibitory activity against CDK5 (CDK5): little inhibitory activity
- GI50 (SNU-5): 0.2 µM
- GI50 (SNU-398): 0.3 µM
- survival rate ([7]; 200mg/kg ip for 5 consecutive days, at least 10 days post-administration): 100%
- signs of toxicity ([7]; 200mg/kg ip for 5 consecutive days, data not shown): did not exhibit any signs of toxicity
- toxicity ([7]; mice, administered orally or intraperitoneally): minimally toxic
- survival rate ([7]; single ip dose 100 or 200 mg/kg, 7 days): 100%
- signs of toxicity and body weights ([7]; single ip dose 100 or 200 mg/kg, monitored 7 days): No signs of toxicity or weight loss
- inhibitory activity against CDK8 (CDK8): little inhibitory activity
- GI50 (DLD-1): 0.1 µM
- inhibitory activity against CDK1 (CDK1): little inhibitory activity
